Converted amounts (≈) assume the structure as drawn. The source made the active and inactive calls. No cut-off for these calls is given here.
Columns and labels:
[1] = tested on: U138-MG; assay: Cytotoxicity against human U138MG cells at 100 nM after 48 by MTT assay; format: functional, cell-based
How it was run: (§1)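 MTT viability assay. C6 seeded at 1×10^3 cells/well in DMEM/5% FBS and U-138 MG in DMEM/15% FBS. Exposed to 0.1, 0.5, 1, 5, 10 μg/ml for 24, 48 or 72 h, or to AS605240 at 100 nM, 10 μM or 30 μM for 48 h. Vehicle 0.01% DMSO. Viability given as % of control, mean ± SEM of 3 experiments in triplicate. IC50 as geometric mean with 95% confidence limits.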

[2] = tested on: C6; assay: Cytotoxicity against rat C6 cells at 100 nM after 48 hrs by MTT assay; format: functional, cell-based; how it was run: as §1
[3] = tested on: U138-MG; assay: Antiproliferative activity against human U138MG cells at 100 nM after 48 by hemocytometric analysis; format: functional, cell-based
How it was run: (§2)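 Cell-count proliferation assay. U-138 MG seeded at 1×10^4 cells/well in DMEM/15% FBS and C6 at 5×10^3 cells/well in DMEM/5% FBS, grown 24 h. Medium changed, then chalcones (0.1–10 μg/ml) or AS605240 (100 nM, 10 μM, 30 μM) added. Cells washed in Ca/Mg-free PBS, trypsin/EDTA-detached and counted in a Neubauer chamber. Inhibition versus control, mean ± SEM of 3 experiments in triplicate.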

[4] = tested on: C6; assay: Antiproliferative activity against rat C6 cells at 100 nM after 48 hrs by hemocytometric analysis; format: functional, cell-based; how it was run: as §2
[5] = Growth inhibition of human U138MG cells at 30 uM after 48 by MTT assay; format: functional; conditions: U138-MG, read-out: GI; how it was run: as §1
[6] = tested on: C6; assay: Growth inhibition of rat C6 cells at 30 uM after 48 hrs by MTT assay; format: functional; conditions: C6, 48 h, read-out: GI; how it was run: as §1
[7] = Antiproliferative activity against human U138MG cells assessed as growth inhibition at 30 uM after 48 by hemocytometric analysis; format: functional; conditions: U138-MG, read-out: GI; how it was run: as §2
[8] = tested on: C6; assay: Antiproliferative activity against rat C6 cells assessed as growth inhibition at 30 uM after 48 hrs by hemocytometric analysis; format: functional; conditions: C6, 48 h, read-out: GI; how it was run: as §2
[9] = tested on: C6; assay: Inhibition of PI3Kgamma-mediated Akt activation in rat C6 cells at 30 uM after 15 mins by flow cytometric analysis; format: cell-based
How it was run: (§3)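 C6 cells (2×10^5/well) grown 24 h in 5% FBS DMEM, then serum-starved 24 h in 0.5% FBS. Treated with 5 μg/ml test compound or 30 μM AS605240 plus 5% FBS stimulus, 15 or 30 min. Cells trypsinized, fixed, permeabilized, stained 30 min with AKT antibody and read by flow cytometry. Controls: unstimulated, and 5% FBS plus 0.01% DMSO.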

[10] = tested on: C6; assay: Inhibition of PI3Kgamma-mediated Akt activation in rat C6 cells at 30 uM after 30 mins by flow cytometric analysis; format: cell-based; how it was run: as §3
[11] = tested on: C6; assay: Cytotoxicity against rat C6 cells at 5 ug/ml after 48 hrs by MTT assay; format: functional; how it was run: as §1
[12] = Cytotoxicity against human U138MG cells at 5 ug/ml after 48 hrs by MTT assay; format: functional, U138-MG; how it was run: as §1
[13] = tested on: C6; assay: Cytotoxicity against rat C6 cells after 48 hrs by MTT assay; format: functional, cell-based; conditions: C6, 48 h; how it was run: as §1
[14] = Antiproliferative activity against human U138MG cells at 5 ug/ml after 24 to 72 hrs by hemocytometric analysis; format: functional, U138-MG; how it was run: as §2
[15] = tested on: C6; assay: Antiproliferative activity against rat C6 cells at 5 ug/ml after 24 to 72 hrs by hemocytometric analysis; format: functional; how it was run: as §2
[16] = Antiproliferative activity against human U138MG cells after 24 to 72 hrs by hemocytometric analysis; format: functional, cell-based; conditions: U138-MG; how it was run: as §2
[17] = tested on: C6; assay: Antiproliferative activity against rat C6 cells after 24 to 72 hrs by hemocytometric analysis; format: functional, cell-based; how it was run: as §2
[18] = tested on: U138-MG; assay: Cytotoxicity against human U138MG cells at 0.1 to 0.5 ug/ml after 48 to 72 hrs by MTT assay; format: functional, cell-based; how it was run: as §1
[19] = tested on: C6; assay: Cytotoxicity against rat C6 cells at 0.1 to 0.5 ug/ml after 48 to 72 hrs by MTT assay; format: functional, cell-based; how it was run: as §1
[20] = tested on: U138-MG; assay: Cytotoxicity against human U138MG cells at 0.1 to 0.5 ug/ml after 24 hrs by MTT assay; format: functional, cell-based; how it was run: as §1
[21] = tested on: C6; assay: Cytotoxicity against rat C6 cells at 0.1 to 0.5 ug/ml after 24 hrs by MTT assay; format: functional, cell-based; how it was run: as §1
[22] = tested on: U138-MG; assay: Cytotoxicity against human U138MG cells at 0.1 to 0.5 ug/ml by MTT assay; format: functional, cell-based; conditions: TDE = time-dependent effect; how it was run: as §1
[23] = tested on: C6; assay: Cytotoxicity against rat C6 cells at 0.1 to 0.5 ug/ml by MTT assay; format: functional, cell-based; conditions: TDE = time-dependent effect; how it was run: as §1
[24] = tested on: U138-MG; assay: Antiproliferative activity against human U138MG cells at 0.1 to 0.5 ug/ml after 48 to 72 hrs by hemocytometric analysis; format: functional, cell-based; how it was run: as §2
[25] = tested on: C6; assay: Antiproliferative activity against rat C6 cells at 0.1 to 0.5 ug/ml after 48 to 72 hrs by hemocytometric analysis; format: functional, cell-based; how it was run: as §2
[26] = tested on: U138-MG; assay: Antiproliferative activity against human U138MG cells at 0.1 to 0.5 ug/ml after 24 hrs by hemocytometric analysis; format: functional, cell-based; how it was run: as §2
[27] = tested on: C6; assay: Antiproliferative activity against rat C6 cells at 0.1 to 0.5 ug/ml after 24 hrs by hemocytometric analysis; format: functional, cell-based; how it was run: as §2
[28] = tested on: U138-MG; assay: Antiproliferative activity against human U138MG cells at 0.1 to 0.5 ug/ml by hemocytometric analysis; format: functional, cell-based; conditions: TDE = time-dependent effect; how it was run: as §2
[29] = tested on: C6; assay: Antiproliferative activity against rat C6 cells at 0.1 to 0.5 ug/ml by hemocytometric analysis; format: functional, cell-based; conditions: TDE = time-dependent effect; how it was run: as §2
[30] = tested on: C6; assay: Cell cycle arrest in rat C6 cells assessed as accumulation at sub-G1/G0 phase after 6 hrs by flow cytometric analysis; format: functional, cell-based
How it was run: (§4)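 C6 cells at 3×10^5 per well, in triplicate, given 0.1% DMSO vehicle or 2.5 μg/ml for 6, 12 or 24 h. Ethanol-fixed (70%), stained with propidium iodide/RNase/Triton, 10,000 cells acquired by flow cytometry. Results are relative cell numbers in sub-G1/G1, S and G2/M, from 6 independent experiments.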

[31] = tested on: C6; assay: Cell cycle arrest in rat C6 cells assessed as accumulation at sub-G1/G0 phase after 12 hrs by flow cytometric analysis; format: functional, cell-based; how it was run: as §4
[32] = tested on: C6; assay: Cell cycle arrest in rat C6 cells assessed as accumulation at sub-G1/G0 phase at 2.5 ug/ml after 24 hrs by flow cytometric analysis (reference value: 57.9%); format: functional; how it was run: as §4
[33] = tested on: C6; assay: Inhibition of PI3Kgamma-mediated Akt activation in rat C6 cells at 5 ug/ml after 15 mins by flow cytometric analysis; format: cell-based; how it was run: as §3
[34] = tested on: C6; assay: Inhibition of PI3Kgamma-mediated Akt activation in rat C6 cells at 5 ug/ml after 30 mins by flow cytometric analysis; format: cell-based; how it was run: as §3
[35] = Antiproliferative activity against human U138MG cells at 2 ug/ml after 48 hrs by hemocytometric analysis; format: functional; conditions: U138-MG
How it was run: (§5)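 Doxorubicin at 2 μg/mL for 48 h on C6 and U-138 MG cells. Proliferation measured as percentage inhibition.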

[36] = tested on: C6; assay: Antiproliferative activity against rat C6 cells at 2 ug/ml after 48 hrs by hemocytometric analysis; format: functional; conditions: C6, 48 h; how it was run: as §5

Structure (SMILES) | Imax [11] [%] | Imax [12] [%] | IC50 [13] [µg/mL] | Imax [14] [%] | Imax [15] [%] | IC50 [16] [µg/mL] | IC50 [17] [µg/mL] | Activity [18] | Activity [19] | Activity [20] | Activity [21] | Activity [22] | Activity [23] | Activity [24] | Activity [25] | Activity [26] | Activity [27] | Activity [28] | Activity [29] | also measured
O=C1NC(=O)/C(=C/c2ccc3nccnc3c2)S1 | – | – | – | – | – | – | – | – | – | – | – | – | – | – | – | – | – | – | – | Activity [1]: inactive; Activity [2]: inactive; Activity [3]: inactive; Activity [4]: inactive; inhibition of growth at 30 µM [5]: 10%; inhibition of growth at 30 µM [6]: 35%; inhibition of growth at 30 µM [7]: 10%; inhibition of growth at 30 µM [8]: 73%; inhibition [9]: 31%; inhibition [10]: 41%
O=C(/C=C/c1ccc2nccnc2c1)c1ccc(Br)cc1 | 56 | 16 | 9.19 (≈ 27.1 µM) | – | – | – | – | – | – | – | – | – | – | – | – | – | – | – | – | –
COc1ccc(C(=O)/C=C/c2ccc3nccnc3c2)cc1OC | 51 | 33 | 4.16 (≈ 13 µM) | 84 | 82 | 2.29 (≈ 7.15 µM) | 1 (≈ 3.12 µM) | Active | Active | inactive | inactive | tde | tde | Active | Active | inactive | inactive | tde | tde | –
O=C(/C=C/c1ccc2nccnc2c1)c1ccc2c(c1)OCO2 | 55 | 15 | 8.39 (≈ 27.6 µM) | – | – | – | – | – | – | – | – | – | – | – | – | – | – | – | – | –
O=C(/C=C/c1ccc2nccnc2c1)c1ccccc1 | 60 | 21 | 4.63 (≈ 17.8 µM) | – | – | – | – | – | – | – | – | – | – | – | – | – | – | – | – | –
COc1ccc(OC)c(C(=O)/C=C/c2ccc3nccnc3c2)c1 | 50 | 36 | 2.66 (≈ 8.3 µM) | 87 | 85 | 2.64 (≈ 8.24 µM) | 1.35 (≈ 4.21 µM) | Active | Active | inactive | inactive | tde | tde | Active | Active | inactive | inactive | tde | tde | Activity [30]: Active; Activity [31]: Active; Activity [32]: 66.4%; inhibition [33]: 60%; inhibition [34]: 46%
COc1ccc(C(=O)/C=C/c2ccc3nccnc3c2)cc1 | 53 | 34 | 4.42 (≈ 15.2 µM) | 84 | 90 | 2.67 (≈ 9.2 µM) | 2.19 (≈ 7.54 µM) | Active | Active | inactive | inactive | tde | tde | Active | Active | inactive | inactive | tde | tde | –
COc1cccc2c1C(=O)c1c(O)c3c(c(O)c1C2=O)C[C@@](O)(C(=O)CO)C[C@@H]3O[C@H]1C[C@H](N)[C@H](O)[C@H](C)O1 [DOXORUBICIN] | – | – | – | – | – | – | – | – | – | – | – | – | – | – | – | – | – | – | – | inhibition at 2 µg/mL [35]: 31%; inhibition at 2 µg/mL [36]: 27%
COc1ccc(C(=O)/C=C/c2ccc3nccnc3c2)c(OC)c1 | 52 | 42 | 4.6 (≈ 14.4 µM) | 86 | 67 | 2.48 (≈ 7.74 µM) | 1.53 (≈ 4.78 µM) | Active | Active | inactive | inactive | tde | tde | Active | Active | inactive | inactive | tde | tde | –
O=C(/C=C/c1ccc2nccnc2c1)c1ccc([N+](=O)[O-])cc1 | 26 | 9 | – | – | – | – | – | – | – | – | – | – | – | – | – | – | – | – | – | –

Reference: ChEMBL document CHEMBL1938291, “Activity of novel quinoxaline-derived chalcones on in vitro glioma cell proliferation” (Eur J Med Chem, 2012)
